# Calls of active or inactive are those of the source. No cut-off for these calls is given here.
# Key:
# [1] = tested on: RAW264.7; assay: Antiinflammatory activity in mouse RAW264.7 cells assessed as inhibition of LPS-induced NO production at 30 uM incubated for 10 mins prior to LPS-challenge measured after 18 hrs by Griess method relative to control; format: functional
# In short: (§1)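 RAW264.7 cells (DMEM, 10% FBS, 37 °C, 5% CO2) seeded at 2.5 × 10^5 cells/well. After 6 h, nonadherent cells were washed off. Adherent cells were exposed to test compound for 10 min, then to LPS (E. coli 055:B5, final 10 µg/mL) for 18 h. Supernatant nitrite was measured by Griess reaction. Inhibition % = (A−B)/(A−C)×100, with C as the no-LPS control. IC50 was read graphically; N = 4, mean ± SEM. CAPE was the reference.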
# [2] = tested on: RAW264.7; assay: Antiinflammatory activity in mouse RAW264.7 cells assessed as inhibition of LPS-induced NO production at 10 uM incubated for 10 mins prior to LPS-challenge measured after 18 hrs by Griess method relative to control; format: functional; in short: as §1
# [3] = tested on: RAW264.7; assay: Antiinflammatory activity in mouse RAW264.7 cells assessed as inhibition of LPS-induced NO production incubated for 10 mins prior to LPS-challenge measured after 18 hrs by Griess method; format: functional, cell-based; in short: as §1
# [4] = Cytotoxicity against mouse RAW264.7 cells assessed as cell viability at 10 uM after 18 hrs by MTT assay; format: cell-based; conditions: read-out: Activity
# In short: (§2)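 MTT viability assay. RAW264.7 cells seeded at 1.0 × 10^5 cells/well; after 6 h, nonadherent cells were washed off. Adherent cells were cultured with test compound for 18 h. MTT (5 mg/mL in PBS) was added for 2 h at 37 °C. Formazan was dissolved in isopropanol with 0.04 M HCl and OD read at 570 nm (reference 655 nm).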
# [5] = Cytotoxicity against mouse RAW264.7 cells assessed as cell viability at 30 uM after 18 hrs by MTT assay; format: cell-based; conditions: read-out: Activity; in short: as §2
# [6] = tested on: RAW264.7; assay: Antiinflammatory activity in mouse RAW264.7 cells assessed as inhibition of LPS-induced NO production at 3 uM incubated for 10 mins prior to LPS-challenge measured after 18 hrs by Griess method relative to control
# [7] = tested on: RAW264.7; assay: Antiinflammatory activity in mouse RAW264.7 cells assessed as inhibition of LPS-induced NO production at 1 uM incubated for 10 mins prior to LPS-challenge measured after 18 hrs by Griess method relative to control; format: functional; in short: as §1
# [8] = tested on: RAW264.7; assay: Antiinflammatory activity in mouse RAW264.7 cells assessed as inhibition of LPS-induced iNOS expression at 1 to 30 uM incubated for 10 mins prior to LPS-challenge measured after 12 hrs by Western blot analysis; format: functional, cell-based
# In short: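 RAW264.7 cells (5.0 × 10^6/well, 6-well) adhered for 6 h. Compound was added for 10 min, then LPS (final 10 µg/mL) for 12 h. Lysates were sonicated and normalized by BCA. 50 µg protein/lane was run on 10% SDS–PAGE and transferred to PVDF. Blots were probed for iNOS and β-actin (primary 1:1000, HRP secondary 1:5000) and detected by ECL.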
# [9] = biological target: T1, Signal transducer and activator of transcription 1 (Mus musculus) (UniProt P42225); assay: Inhibition of STAT1 phosphorylation in LPS-induced mouse RAW264.7 cells incubated for 10 mins prior to LPS-challenge measured after 30 mins by Western blot analysis; format: cell-based
# T1 sequence (whole entry): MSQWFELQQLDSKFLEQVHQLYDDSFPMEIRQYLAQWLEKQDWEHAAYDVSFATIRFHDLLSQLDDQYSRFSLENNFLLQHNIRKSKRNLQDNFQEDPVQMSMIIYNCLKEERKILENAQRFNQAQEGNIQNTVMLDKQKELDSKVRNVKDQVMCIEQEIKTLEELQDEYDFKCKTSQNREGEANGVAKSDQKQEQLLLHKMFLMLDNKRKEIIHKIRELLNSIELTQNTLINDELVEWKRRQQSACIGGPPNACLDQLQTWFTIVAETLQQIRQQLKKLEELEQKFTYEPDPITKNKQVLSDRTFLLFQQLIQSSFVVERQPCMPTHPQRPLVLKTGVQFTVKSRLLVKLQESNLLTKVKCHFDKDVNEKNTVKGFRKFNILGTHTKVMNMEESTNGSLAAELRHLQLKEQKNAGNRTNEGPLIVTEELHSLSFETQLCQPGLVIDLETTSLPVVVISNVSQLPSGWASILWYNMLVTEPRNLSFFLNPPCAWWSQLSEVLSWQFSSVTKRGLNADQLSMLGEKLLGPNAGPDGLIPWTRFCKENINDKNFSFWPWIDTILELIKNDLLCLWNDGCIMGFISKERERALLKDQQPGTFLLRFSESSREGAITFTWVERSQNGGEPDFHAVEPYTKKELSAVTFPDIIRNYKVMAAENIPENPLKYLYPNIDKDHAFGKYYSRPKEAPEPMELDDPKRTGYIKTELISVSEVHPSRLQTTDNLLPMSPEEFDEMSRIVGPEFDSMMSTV
# In short: (§3)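 RAW264.7 cells (5.0 × 10^6/well) adhered for 6 h. Compound was added for 10 min, then LPS (final 10 µg/mL) for 30 min. BCA-normalized lysates, 25 µg/lane, were run on 10% SDS–PAGE and transferred to PVDF. Phospho-proteins (p-JNK, p-p38, p-STAT1 Ser727) were blocked in Blocking One-P, others (NF-κB p65) in Blocking One. Primary antibodies 1:1000 for 1 h at rt; detection by ECL.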
# [10] = biological target: MAP kinase p38 (Mus musculus) (UniProt P47811+O08911+Q9WUI1+Q9Z1B7); assay: Inhibition of p38 phosphorylation in LPS-induced mouse RAW264.7 cells at 1 to 30 uM incubated for 10 mins prior to LPS-challenge measured after 30 mins by Western blot analysis; format: cell-based; in short: as §3
# [11] = tested on: RAW264.7; assay: Inhibition of SAPK/JNK phosphorylation in LPS-induced mouse RAW264.7 cells at 1 to 30 uM incubated for 10 mins prior to LPS-challenge measured after 30 mins by Western blot analysis; format: cell-based; in short: as §3
# [12] = tested on: RAW264.7; assay: Antiinflammatory activity in mouse RAW264.7 cells assessed as inhibition of LPS-induced NO production at 100 uM relative to control; format: functional; in short: as §1
# [13] = Cytotoxicity against mouse RAW264.7 cells assessed as cell viability at 3 uM after 18 hrs by MTT assay; format: cell-based; conditions: read-out: Activity; in short: as §2
# [14] = tested on: RAW264.7; assay: Antiinflammatory activity in mouse RAW264.7 cells assessed as inhibition of LPS-induced NO production at 10 uM relative to control; format: functional; in short: as §1
IC50 [3],inhibition [9],inhibition [10],Compound,inhibition at 30 µM [1],inhibition at 10 µM [2],"viability at 18 h, 10 µM [4]","viability at 18 h, 30 µM [5]",inhibition at 3 µM [6],inhibition at 1 µM [7],inhibition [8],inhibition [11],inhibition at 100 µM [12],"viability at 18 h, 3 µM [13]",inhibition at 10 µM [14]
> 30 µM,–,–,CCCC(=O)c1c2c(c3oc(=O)cc(-c4ccccc4)c3c1O)C=CC(C)(C)O2,14.3%,9.4%,–,–,–,–,–,–,–,–,–
3.8 µM,–,–,O=C(/C=C/c1ccc(O)c(O)c1)OCCc1ccccc1 [CAFFEIC ACID PHENETHYL ESTER],100%,98.4%,76.4%,15.6%,45.7%,5.4%,–,–,–,–,–
6.2 µM,–,–,CC[C@H](O)c1cc(=O)oc2c(C(=O)CC(C)C)c(O)c(C/C=C(\C)CCC=C(C)C)c(O)c12 [SURANGIN D],74%,55.4%,–,104%,41.1%,22.7%,–,–,–,–,–
0.8 µM,Dose-dependent effect,inactive,CC[C@H](O)c1cc(=O)oc2c(CC=C(C)C)c(O)c(C(=O)CC(C)C)c(O)c12 [KAYEASSAMIN G],72.3%,81.5%,–,83.7%,55.9%,51%,Active,inactive,–,–,–
> 30 µM,–,–,CCC(C)C(=O)c1c2c(c3oc(=O)cc(-c4ccccc4)c3c1O)C=CC(C)(C)O2 (stereo not drawn),18.3%,12.9%,–,–,–,–,–,–,–,–,–
–,–,–,COc1cccc(-c2cc(=O)c3ccccc3o2)c1N,–,–,–,–,–,–,–,–,-2.4%,–,–
13 µM,–,–,CCCC(=O)c1c(O)c(CC=C(C)C)c2oc(=O)cc(-c3ccccc3)c2c1O [MAMMEA A/AC],67.6%,46.9%,–,96.8%,14.2%,0.6%,–,–,–,–,–
19.7 µM,–,–,CCCC(=O)c1c(O)c2c(c3c([C@@H](O)CC)cc(=O)oc13)OC(C)(C)C=C2 [DEACETYLMAMMEA E/BC CYCLO D],62.3%,33.1%,–,107%,20.2%,15.1%,–,–,–,–,–
6 µM,–,–,CCC(C)C(=O)c1c(O)c(CC=C(C)C)c2oc(=O)cc([C@@H](O)CC)c2c1O (stereo partly drawn) [KAYEASSAMIN F],63.1%,60.7%,55.2%,31.5%,41.3%,31.4%,–,–,–,–,–
1.3 µM,Dose-dependent effect,inactive,CC(C)=CCc1c(O)c(C(=O)C(C)C)c(O)c2c(-c3ccccc3)cc(=O)oc12 [MESUOL],103%,89.4%,27.2%,10.1%,83.4%,33.7%,Active,inactive,–,57.2%,–
6.1 µM,–,–,CCCC(=O)c1c(O)c(CC=C(C)C)c2oc(=O)cc([C@@H](O)CC)c2c1O [KAYEASSAMIN E],63.8%,67.1%,42.8%,42.2%,38.8%,38.7%,–,–,–,–,–
26.6 µM,–,–,CCCC(=O)c1c(O)c(C/C=C(\C)CCC=C(C)C)c(O)c2c([C@@H](O)CC)cc(=O)oc12 [KAYEASSAMIN A],56.6%,29.7%,–,82.4%,15%,5%,–,–,–,–,–
6.4 µM,–,–,CC[C@H](OC(C)=O)c1cc(=O)oc2c(C(=O)CC(C)C)c(O)c(C/C=C(\C)CCC=C(C)C)c(O)c12 [MAMMEASIN B],88.2%,64.7%,20.2%,13.6%,31.1%,0.6%,–,–,–,60.3%,–
> 30 µM,–,–,CCCc1cc(=O)oc2c3c(c(C(=O)C(C)CC)c(O)c12)OC(C)(C)C=C3 (stereo not drawn),13.3%,10.6%,–,–,–,–,–,–,–,–,–
6.8 µM,–,–,CCC(C)C(=O)c1c(O)c(C/C=C(\C)CCC=C(C)C)c(O)c2c([C@@H](O)CC)cc(=O)oc12 (stereo partly drawn) [SURANGIN C],71.3%,56.7%,61.7%,42.9%,40.8%,18.1%,–,–,–,–,–
5 µM,–,–,CCC(C)C(=O)c1c(O)c(C/C=C(\C)CCC=C(C)C)c(O)c2c([C@H](CC)OC(C)=O)cc(=O)oc12 (stereo partly drawn) [SURANGIN B],91.1%,74.3%,42.3%,18.1%,35.7%,8.5%,–,–,–,67.1%,–
> 30 µM,–,–,CCCC(=O)c1c2c(c3oc(=O)cc(CCC)c3c1O)C=CC(C)(C)O2,13.8%,9.9%,–,–,–,–,–,–,–,–,–
7.9 µM,–,–,CCC(C)C(=O)c1c(O)c(CC=C(C)C)c(O)c2c([C@H](CC)OC(C)=O)cc(=O)oc12 (stereo partly drawn),89.1%,50.5%,29.9%,11%,24.2%,-1.5%,–,–,–,55.3%,–
–,–,–,Nc1n[nH]c2nnc(-c3c(-c4ccccc4)nn4ccccc34)cc12,–,–,–,–,–,–,–,–,–,–,7.2%
16 µM,–,–,Oc1ccc(-c2nc(-c3ccncc3)c(-c3ccc(F)cc3)[nH]2)cc1 [SB-202190],70.2%,36.8%,–,81.4%,–,–,–,–,–,–,–
1.8 µM,Dose-dependent effect,inactive,CCCC(=O)c1c(O)c(C/C=C(\C)CCC=C(C)C)c(O)c2c([C@H](CC)OC(C)=O)cc(=O)oc12 [MAMMEASIN A],92%,88.1%,24.1%,10.2%,72.9%,27.5%,Active,inactive,–,56.4%,–
